Activity calls are given as the source filed them. The rule behind the calls is not given here.
How the values were obtained:
[1] = system: Plasma; experiment: Prodrug conversion in CFW Swiss-Webster mouse plasma assessed as cidofovir monoethyl ester formation at 10 mg/kg administered through oral gavage; type: ADME, organism-based; set-up: dose 10 mg/kg, route oral; conditions: in vivo
[2] = system: Plasma; experiment: Drug uptake in fasted Albino Sprague-Dawley rat plasma at 10 mg/kg administered into gastrointestinal tract measured up to 4 hrs; type: ADME, organism-based; set-up: dose 10 mg/kg; conditions: in vivo, other
In short: (§1)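 Rats received 3 mg of drug (about 10 mg/kg) by direct injection into the gastrointestinal tract. Plasma was sampled over a 4 h time course. Read-out was dose-corrected total cidofovir species in plasma.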

[3] = system: Vaccinia virus; experiment: Antiviral activity against Vaccinia virus Copenhagen infected in HFF cells assessed as reduction in plaque formation after 3 days; type: functional, organism-based; conditions: Orthopoxvirus vaccinia, 72 h
[4] = system: Human betaherpesvirus 5; experiment: Antiviral activity against Human cytomegalovirus Towne infected in HFF cells assessed as reduction in plaque formation after 10 days; type: functional, organism-based; conditions: Human betaherpesvirus 5, Towne, 240 h
In short: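 HCMV plaque reduction assay incubated 10 days, with ganciclovir as the positive control.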

[5] = Antiviral activity against Cowpox virus Brighton infected in HFF cells assessed as reduction in plaque formation after 3 days; type: functional, cell-based, Cowpox virus (Brighton Red); conditions: 72 h
[6] = Cytotoxicity against human KB cells after 48 hrs by crystal violet staining technique; type: cell-based
[7] = system: Plasma; experiment: Prodrug conversion in fasted Albino Sprague-Dawley rat assessed as increase of cidofovir species level in plasma at 10 mg/kg into gastrointestinal tract relative to cidofovir or cyclic cidofovir; type: ADME, organism-based; set-up: dose 10 mg/kg; conditions: in vivo, other; in short: as §1
[8] = system: HFF; experiment: (§2) Cytotoxicity against HFF cells; type: cell-based; conditions: human, hff
[9] = as §2; type: cell-based; conditions: human, HFF cells
[10] = system: Vaccinia virus; experiment: Antiviral activity against Vaccinia virus Copenhagen infected in HFF cells assessed as reduction in plaque formation up to 100 uM after 3 days; type: functional, organism-based; conditions: Orthopoxvirus vaccinia

CCOP(=O)(CO[C@H](CO)Cn1ccc(N)nc1=O)OC[C@H](NC(=O)[C@@H](N)C(C)C)C(=O)OC (some centres undefined)
Activity [1]: Active | Drug uptake [2]: Not Active

Nc1ncnc2c1ncn2[C@@H]1O[C@H](CO)[C@@H](O)[C@@H]1O [VIDARABINE]
IC50 [3]: 2 µM

CC(C)OC(=O)[C@H](COP(=O)(O)CO[C@H](CO)Cn1ccc(N)nc1=O)NC(=O)[C@H](N)C(C)C (mixture of isomers)
IC50 [4]: 1.3 µM | IC50 [5]: > 100 µM | CC50 at 48 h [6]: > 100 µM | Drug uptake [2]: Active | IC50 [3]: > 100 µM | fold change (FC) [7]: 15

CCOP(=O)(CO[C@H](CO)Cn1ccc(N)nc1=O)OC[C@H](NC(=O)[C@H](C)N)C(=O)OC (some centres undefined)
Activity [1]: Active | Drug uptake [2]: Active

Nc1ccn(C[C@H]2COP(=O)(O)CO2)c(=O)n1 [CYCLIC CIDOFOVIR]
IC50 [4]: 0.25 µM | IC50 [5]: 30 µM | CC50 [8]: 100 µM | CC50 at 48 h [6]: > 100 µM | Drug uptake [2]: Active | IC50 [3]: 40 µM

CC(C)OC(=O)[C@H](COP1(=O)CO[C@@H](Cn2ccc(N)nc2=O)CO1)NC(=O)[C@H](N)C(C)C (some centres undefined)
Drug uptake [2]: Active

Nc1ccn(C[C@@H](CO)OCP(=O)(O)O)c(=O)n1.O.O [CIDOFOVIR]
IC50 [4]: 0.11 µM | IC50 [5]: 30 µM | CC50 [9]: > 100 µM | CC50 at 48 h [6]: > 100 µM | Drug uptake [2]: Active | IC50 [3]: 20 µM

CC(C)OC(=O)[C@H](COP(=O)(O)CO[C@H](CO)Cn1ccc(N)nc1=O)NC(=O)[C@@H](N)C(C)C
IC50 [4]: 0.32 µM | IC50 [5]: > 100 µM | CC50 at 48 h [6]: > 100 µM | IC50 [3]: > 100 µM

CCOP(=O)(O)CO[C@H](CO)Cn1ccc(N)nc1=O
Activity [10]: inactive

COC(=O)[C@H](COP1(=O)CO[C@@H](Cn2ccc(N)nc2=O)CO1)NC(=O)[C@@H](N)C(C)C (some centres undefined)
IC50 [4]: 0.3 µM | IC50 [5]: > 30 µM | CC50 [9]: > 100 µM | CC50 at 48 h [6]: > 100 µM | IC50 [3]: 100 µM

— ChEMBL document CHEMBL1799947, “Synthesis, transport and antiviral activity of Ala-Ser and Val-Ser prodrugs of cidofovir” (Bioorg Med Chem Lett, 2011)
